Values after ≈ are worked out from the molar mass of the structure shown.
Key:
Assay type in all cases: functional
Pseudomonas aeruginosa = assay: Antimicrobial activity against Pseudomonas aeruginosa ATCC 27853 after 16 to 18 hrs by agar dilution method
Method in brief: (§1)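 Agar dilution following NCCLS/CLSI, with twofold serial dilutions of the compounds and reference drugs in Mueller-Hinton agar. Inocula were overnight cultures (16-18 h, 37 °C) adjusted to 0.5 McFarland. Compounds were dissolved in DMSO, which served as the control. MIC was taken as the lowest concentration preventing viable growth after 16-18 h incubation.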

Escherichia coli = assay: Antimicrobial activity against Escherichia coli ATCC 25922 after 16 to 18 hrs by agar dilution method; method in brief: as §1
Staphylococcus aureus [1] = assay: Antimicrobial activity against Staphylococcus aureus ATCC 25923 after 16 to 18 hrs by agar dilution method; method in brief: as §1
Staphylococcus aureus [2] = assay: Antimicrobial activity against methicillin-resistant Staphylococcus aureus isolate 1 after 16 to 18 hrs by agar dilution method
Method in brief: (§2)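 Agar dilution MIC on Mueller-Hinton agar with the test agents mixed into the medium. MIC was read as the lowest concentration preventing viable growth after 16–18 h incubation.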

Staphylococcus aureus [3] = assay: Antimicrobial activity against methicillin-resistant Staphylococcus aureus isolate 2 after 16 to 18 hrs by agar dilution method; method in brief: as §2
Staphylococcus aureus [4] = assay: Antimicrobial activity against methicillin-resistant Staphylococcus aureus isolate 3 after 16 to 18 hrs by agar dilution method; method in brief: as §2
Staphylococcus aureus [5] = assay: Antimicrobial activity against methicillin-resistant Staphylococcus aureus isolate 5 after 16 to 18 hrs by agar dilution method; method in brief: as §2
Staphylococcus aureus [6] = assay: Antimicrobial activity against methicillin-resistant Staphylococcus aureus isolate 4 after 16 to 18 hrs by agar dilution method; method in brief: as §2
Staphylococcus aureus [7] = assay: Antimicrobial activity against Staphylococcus aureus isolate 6 after 16 to 18 hrs by agar dilution method
Staphylococcus aureus [8] = assay: Antimicrobial activity against Staphylococcus aureus isolate 8 after 16 to 18 hrs by agar dilution method; method in brief: as §2
Staphylococcus aureus [9] = assay: Antimicrobial activity against Staphylococcus aureus isolate 7 after 16 to 18 hrs by agar dilution method; method in brief: as §2
Staphylococcus aureus [10] = assay: Antimicrobial activity against Staphylococcus aureus isolate 10 after 16 to 18 hrs by agar dilution method
Staphylococcus aureus [11] = assay: Antimicrobial activity against Staphylococcus aureus isolate 2 after 16 to 18 hrs by agar dilution method; method in brief: as §2
Staphylococcus aureus [12] = assay: Antimicrobial activity against Staphylococcus aureus isolate 4 after 16 to 18 hrs by agar dilution method
Staphylococcus aureus [13] = assay: Antimicrobial activity against Staphylococcus aureus isolate 9 after 16 to 18 hrs by agar dilution method
Staphylococcus aureus [14] = assay: Antimicrobial activity against Staphylococcus aureus isolate 3 after 16 to 18 hrs by agar dilution method
Staphylococcus aureus [15] = assay: Antimicrobial activity against Staphylococcus aureus isolate 5 after 16 to 18 hrs by agar dilution method
Staphylococcus aureus [16] = assay: Antimicrobial activity against Staphylococcus aureus isolate 1 after 16 to 18 hrs by agar dilution method

Compound	MIC (Pseudomonas aeruginosa)	MIC (Escherichia coli)	MIC (Staphylococcus aureus [1])	also measured
CCCCCc1ccc(C(=O)CC(O)S(=O)(=O)[O-])cc1.[Na+] (configuration not stated)	> 64 µg/mL	> 64 µg/mL	> 64 µg/mL	–
CCc1ccc(C(=O)C/C=N/OC)cc1	> 64 µg/mL	> 64 µg/mL	4 µg/mL (≈ 19.5 µM)	–
Cc1ccc(C(=O)C/C=N/O)cc1	> 64 µg/mL	> 64 µg/mL	64 µg/mL (≈ 361 µM)	–
CO/N=C/CC(=O)c1ccccc1	> 64 µg/mL	> 64 µg/mL	64 µg/mL (≈ 361 µM)	–
CO/N=C/CC(=O)c1ccc(C)cc1	64 µg/mL (≈ 335 µM)	64 µg/mL (≈ 335 µM)	4 µg/mL (≈ 20.9 µM)	MIC (Staphylococcus aureus [2]): 8 µg/mL (≈ 41.8 µM); MIC (Staphylococcus aureus [3]): 8 µg/mL (≈ 41.8 µM); MIC (Staphylococcus aureus [4]): 8 µg/mL (≈ 41.8 µM); MIC (Staphylococcus aureus [5]): 8 µg/mL (≈ 41.8 µM); MIC (Staphylococcus aureus [6]): 8 µg/mL (≈ 41.8 µM)
CCCCCc1ccc(C(=O)C/C=N/OC)cc1	64 µg/mL (≈ 259 µM)	64 µg/mL (≈ 259 µM)	4 µg/mL (≈ 16.2 µM)	–
CCO/N=C/CC(=O)c1ccc(CC)cc1	> 64 µg/mL	> 64 µg/mL	4 µg/mL (≈ 18.2 µM)	–
CC(C)c1ccc(C(=O)CC(O)S(=O)(=O)[O-])cc1.[Na+] (configuration not stated)	> 64 µg/mL	> 64 µg/mL	> 64 µg/mL	–
NC(=O)N/N=C/CC(=O)c1ccccc1	> 64 µg/mL	> 64 µg/mL	> 64 µg/mL	–
Cc1ccc(C(=O)CC=O)cc1	> 64 µg/mL	> 64 µg/mL	> 64 µg/mL	–
Cc1ccc(C(=O)C/C=N/NC(N)=S)cc1	> 64 µg/mL	> 64 µg/mL	> 64 µg/mL	–
CCc1ccc(/C(C/C=N/OC)=N\OC)cc1	> 64 µg/mL	> 64 µg/mL	32 µg/mL (≈ 137 µM)	–
CCCCCc1ccc(C(=O)C/C=N/OCC)cc1	> 64 µg/mL	> 64 µg/mL	4 µg/mL (≈ 15.3 µM)	–
O=CCC(=O)c1ccccc1	> 64 µg/mL	> 64 µg/mL	> 64 µg/mL	–
Cc1ccc(C(=O)C/C=N/NC(N)=O)cc1	> 64 µg/mL	> 64 µg/mL	> 64 µg/mL	–
CCO/N=C/CC(=O)c1ccc(C)cc1	64 µg/mL (≈ 312 µM)	64 µg/mL (≈ 312 µM)	4 µg/mL (≈ 19.5 µM)	–
CCO/N=C(/C/C=N/OCC)c1ccc(CC)cc1	> 64 µg/mL	> 64 µg/mL	32 µg/mL (≈ 122 µM)	–
CO/N=C/CC(=O)c1ccc(C(C)C)cc1	> 64 µg/mL	> 64 µg/mL	2 µg/mL (≈ 9.12 µM)	MIC (Staphylococcus aureus [2]): 8 µg/mL (≈ 36.5 µM); MIC (Staphylococcus aureus [3]): 8 µg/mL (≈ 36.5 µM); MIC (Staphylococcus aureus [4]): 8 µg/mL (≈ 36.5 µM); MIC (Staphylococcus aureus [5]): 4 µg/mL (≈ 18.2 µM); MIC (Staphylococcus aureus [6]): 8 µg/mL (≈ 36.5 µM)
CCO/N=C/CC(=O)c1ccc(C(C)C)cc1	> 64 µg/mL	> 64 µg/mL	1 µg/mL (≈ 4.29 µM)	MIC (Staphylococcus aureus [7]): 4 µg/mL (≈ 17.1 µM); MIC (Staphylococcus aureus [8]): 8 µg/mL (≈ 34.3 µM); MIC (Staphylococcus aureus [9]): 8 µg/mL (≈ 34.3 µM); MIC (Staphylococcus aureus [2]): 16 µg/mL (≈ 68.6 µM); MIC (Staphylococcus aureus [10]): 4 µg/mL (≈ 17.1 µM); MIC (Staphylococcus aureus [11]): 16 µg/mL (≈ 68.6 µM); MIC (Staphylococcus aureus [12]): 2 µg/mL (≈ 8.57 µM); MIC (Staphylococcus aureus [13]): 4 µg/mL (≈ 17.1 µM); MIC (Staphylococcus aureus [3]): 8 µg/mL (≈ 34.3 µM); MIC (Staphylococcus aureus [4]): 8 µg/mL (≈ 34.3 µM); MIC (Staphylococcus aureus [5]): 8 µg/mL (≈ 34.3 µM); MIC (Staphylococcus aureus [14]): 4 µg/mL (≈ 17.1 µM); MIC (Staphylococcus aureus [15]): 1 µg/mL (≈ 4.29 µM); MIC (Staphylococcus aureus [6]): 16 µg/mL (≈ 68.6 µM); MIC (Staphylococcus aureus [16]): 4 µg/mL (≈ 17.1 µM)
CO/N=C(/C/C=N/OC)c1ccc(C(C)C)cc1	> 64 µg/mL	> 64 µg/mL	32 µg/mL (≈ 129 µM)	–
CCO/N=C(/C/C=N/OCC)c1ccc(C(C)C)cc1	> 64 µg/mL	> 64 µg/mL	32 µg/mL (≈ 116 µM)	–
CCCCCc1ccc(/C(C/C=N/OCC)=N\OCC)cc1	> 64 µg/mL	> 64 µg/mL	64 µg/mL (≈ 210 µM)	–
NC(=S)N/N=C/CC(=O)c1ccccc1	> 64 µg/mL	> 64 µg/mL	> 64 µg/mL	–
O=C(C/C=N/O)c1ccccc1	> 64 µg/mL	> 64 µg/mL	64 µg/mL (≈ 392 µM)	–
CCCCCc1ccc(/C(C/C=N/OC)=N\OC)cc1	> 64 µg/mL	> 64 µg/mL	64 µg/mL (≈ 232 µM)	–
CC[C@H]1OC(=O)[C@H](C)[C@@H](O[C@H]2C[C@@](C)(OC)[C@@H](O)[C@H](C)O2)[C@H](C)[C@@H](O[C@@H]2O[C@H](C)C[C@H](N(C)C)[C@H]2O)[C@](C)(OC)C[C@@H](C)C(=O)[C@H](C)[C@@H](O)[C@]1(C)O [CLARITHROMYCIN]	> 64 µg/mL	32 µg/mL (≈ 42.8 µM)	0.12 µg/mL (≈ 0.16 µM)	–
CCCCCCCCCC(=O)CC=O [HOUTTUYNIN]	–	–	32 µg/mL (≈ 161 µM)	MIC (Staphylococcus aureus [2]): 16 µg/mL (≈ 80.7 µM); MIC (Staphylococcus aureus [3]): 16 µg/mL (≈ 80.7 µM); MIC (Staphylococcus aureus [4]): 16 µg/mL (≈ 80.7 µM); MIC (Staphylococcus aureus [5]): 16 µg/mL (≈ 80.7 µM); MIC (Staphylococcus aureus [6]): 16 µg/mL (≈ 80.7 µM)
C[C@H]1COc2c(N3CCN(C)CC3)c(F)cc3c(=O)c(C(=O)O)cn1c23.C[C@H]1COc2c(N3CCN(C)CC3)c(F)cc3c(=O)c(C(=O)O)cn1c23.O [LEVOFLOXACIN]	0.5 µg/mL	0.025 µg/mL	0.25 µg/mL	MIC (Staphylococcus aureus [7]): 0.5 µg/mL; MIC (Staphylococcus aureus [8]): 0.25 µg/mL; MIC (Staphylococcus aureus [9]): 0.25 µg/mL; MIC (Staphylococcus aureus [2]): 8 µg/mL; MIC (Staphylococcus aureus [10]): 0.5 µg/mL; MIC (Staphylococcus aureus [11]): 0.5 µg/mL; MIC (Staphylococcus aureus [12]): 0.25 µg/mL; MIC (Staphylococcus aureus [13]): 0.25 µg/mL; MIC (Staphylococcus aureus [3]): 8 µg/mL; MIC (Staphylococcus aureus [4]): 16 µg/mL; MIC (Staphylococcus aureus [5]): 16 µg/mL; MIC (Staphylococcus aureus [14]): 0.25 µg/mL; MIC (Staphylococcus aureus [15]): 0.125 µg/mL; MIC (Staphylococcus aureus [6]): 16 µg/mL; MIC (Staphylococcus aureus [16]): 0.25 µg/mL
CCCCCCCCCC(=O)CC(O)S(=O)(=O)[O-].[Na+] (configuration not stated) [SODIUM HOUTTUYFONATE]	–	–	–	MIC (Staphylococcus aureus [7]): 64 µg/mL; MIC (Staphylococcus aureus [8]): 64 µg/mL; MIC (Staphylococcus aureus [9]): 64 µg/mL; MIC (Staphylococcus aureus [10]): 32 µg/mL; MIC (Staphylococcus aureus [11]): 64 µg/mL; MIC (Staphylococcus aureus [12]): 64 µg/mL; MIC (Staphylococcus aureus [13]): 64 µg/mL; MIC (Staphylococcus aureus [14]): 64 µg/mL; MIC (Staphylococcus aureus [15]): 32 µg/mL; MIC (Staphylococcus aureus [16]): 64 µg/mL

Source: ChEMBL document CHEMBL1137674, “Synthesis and antibacterial evaluation of novel 4-alkyl substituted phenyl beta-aldehyde ketone derivatives” (2009)
